The record followed here is publication PMC7262549 (Biochemistry and Biophysics Reports, 2020).

Like-named read-outs stand apart in the source and are kept apart here.

What all share (settings): 4 mM MgSO4
The subject of experiment [1] is Dkum (wt). Put plainly: luminometry, peak light intensity, Michaelis-Menten fit. The format is biochemical, Drilaster kumejimensis.
Experiment [2] has as its system Dkum (wt).
Experiment [3] concerns Psag (wt). Put plainly: luminometry, peak light intensity, Michaelis-Menten fit. In kind it is biochemical, Pristolycus sagulatus.
The next experiment deals with MALuci2 (wt). Briefly: luminometry, peak light intensity, Michaelis-Menten fit. The format is biochemical, Luciola sp. The method, boiled down: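 Wild-type luciferase coding sequence from lantern cDNA, expressed from pRSET-B in E. coli JM109(DE3) and Ni-NTA purified. Luciferin Km: 50 μg/mL partially purified enzyme, luciferin 0.6–640 μM. ATP Km: 50 μg/mL purified enzyme, ATP 5–1920 μM. Light emission recorded 10 s at 0.02 s gating on a luminometer. Rate taken as peak intensity; Km from least-squares Michaelis–Menten fit.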

The test system of experiment [4] is Sfla (wt). Put plainly: luminometry, peak light intensity, Michaelis-Menten fit. In kind it is biochemical, Stenocladius flavipennis.
The test system of experiment [5] is Sfla (wt).
Experiment [6] concerns Pmat (wt). Briefly: luminometry, peak light intensity, Michaelis-Menten fit. The format is biochemical, Pyrocoelia matsumurai kumejimensis.
Experiment [7] deals with Pmat (wt).
Experiment [8] relates to Psag (wt).
The mark [9] stands for this setting: read-out: Km (ATP μM), 50 mM Tris-HCl pH 8.0, 1 mM luciferin.
The mark [10] stands for this setting: read-out: Km (luciferin μM), 50 mM Tris-HCl pH 8.0, 2 mM ATP.

For `Nc1ncnc2c1ncn2[C@@H]1O[C@H](COP(=O)(O)OP(=O)(O)OP(=O)(O)O)[C@@H](O)[C@H]1O` [ATP], the Km (in general, the substrate concentration at which the rate is half of its maximum) with Dkum (wt) [1] (setting [9]) stood at 127 µM; with Dkum (wt) [2] (setting [9]), 26.8 µM; in the experiment on Psag (wt) [3] (setting [9]), 194 µM; in the experiment on MALuci2 (wt) (setting [9]), 188 µM; with Sfla (wt) [4] (setting [9]), 21.5 µM; with Sfla (wt) [5] (setting [9]), 9 µM. Moreover, the Km worked out at 104 µM with Pmat (wt) [6] (setting [9]), 98.1 µM in the experiment with Pmat (wt) [7] (setting [9]) and 282 µM with Psag (wt) [8] (setting [9]).

Take `O=C(O)[C@H]1CSC(c2nc3ccc(O)cc3s2)=N1` [D-luciferin]: the Km with Dkum (wt) [1] (setting [10]) turned out to be 60.1 µM; in the experiment with Dkum (wt) [2] (setting [10]) it was 19.4 µM; in the experiment on Psag (wt) [3] (setting [10]), 4.9 µM; in the experiment on MALuci2 (wt) (setting [10]), 4.25 µM; with Sfla (wt) [4] (setting [10]), 16.6 µM; in the experiment on Sfla (wt) [5] (setting [10]), 6.6 µM. Also, the Km in the experiment on Pmat (wt) [6] (setting [10]) turned out to be 14.2 µM; in the experiment on Pmat (wt) [7] (setting [10]), 62.2 µM; in the experiment with Psag (wt) [8] (setting [10]), 222 µM.
